Tests used:
[1] = Growth inhibition of human OVCAR4 cells after 48 hrs by coulter counting analysis; format: functional; conditions: OVCAR-4, 48 h
In short: (§1)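 Five-dose NCI-60 follow-up, 0.01–100 µM, made from DMSO stock in buffered saline (final DMSO <1%), in duplicate wells. Cells in RPMI 1640 with 10% FBS at 6×10^4 cells/ml, 37 °C, 5% CO2, 48 h. Cells diluted tenfold in saline, Coulter-counted and corrected for dilution. GI50, TGI and LC50 taken from log concentration–percent growth curves.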

[2] = Growth inhibition of human OVCAR5 cells after 48 hrs by coulter counting analysis; format: functional; conditions: OVCAR-5, 48 h; in short: as §1
[3] = Growth inhibition of human OVCAR8 cells after 48 hrs by coulter counting analysis; format: functional; conditions: OVCAR-8, 48 h; in short: as §1
SK-OV-3 = experiment: Growth inhibition of human SKOV3 cells after 48 hrs by coulter counting analysis; format: functional; conditions: SK-OV-3, 48 h; in short: as §1
786-0 = experiment: Growth inhibition of human 786-0 cells after 48 hrs by coulter counting analysis; format: functional; conditions: 786-0, 48 h
In short: (§2)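 NCI five-dose screen at 0.01-100 µM, diluted from DMSO stocks in buffered saline (final DMSO <1%). Cells at 6×10^4 cells/ml in RPMI 1640 with 10% FBS, in duplicate wells, at 37 °C under 5% CO2 for 48 h. Cells diluted tenfold in saline and Coulter-counted. GI50, TGI and LC50 taken from log concentration-growth inhibition curves.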

SN12C = experiment: Growth inhibition of human SN12C cells after 48 hrs by coulter counting analysis; format: functional; in short: as §1
[4] = Growth inhibition of human UO31 cells after 48 hrs by coulter counting analysis; format: functional; conditions: UO-31, 48 h
In short: (§3)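 NCI five-dose screen, 0.01-100 µM, from DMSO stocks diluted in buffer saline (final DMSO <1%). Cells grown in RPMI 1640 + 10% FBS, seeded at 6×10^4 cells/ml, in duplicate wells. Exposure 48 h at 37 °C, 5% CO2. Cells diluted 10-fold in saline and counted by Coulter counter. GI50 derived from log concentration–percent growth inhibition curves. Controls carried matching PBS/saline/DMSO.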

DU-145 = experiment: Growth inhibition of human DU145 cells after 48 hrs by coulter counting analysis; format: functional; conditions: DU-145, 48 h; in short: as §2
[5] = target: Cyclin-dependent kinase 2/cyclin E1 (Homo sapiens) (UniProt P24864+P24941); experiment: Inhibition of CDK2/Cyclin E1 (unknown origin) at 20 uM after 30 mins by scintillation counting analysis relative to control; format: protein-complex assay
In short: (§4)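 Recombinant kinases, cloned, expressed and purified in-house. Radiometric ³³P-ATP assay with kinase at ~10-50 nM final and 1-5 µg peptide or protein substrate. Compound at 20 µM final, in duplicate. Reaction started by adding ATP, run 30 min at ambient temperature, then spotted on P81 phosphocellulose. Plates washed in 1% phosphoric acid and counted by scintillation. No-substrate blank subtracted. Result is mean % activity change versus DMSO control.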

[6] = target: Cyclin-dependent kinase 4/cyclin D1 (Homo sapiens) (UniProt P11802+P24385); experiment: Inhibition of CDK4/Cyclin D1 (unknown origin) at 20 uM after 30 mins by scintillation counting analysis relative to control; format: protein-complex assay; in short: as §4
A549 = experiment: Growth inhibition of human A549/ATCC cells after 48 hrs by coulter counting analysis; format: functional; conditions: A549, 48 h; in short: as §2
HOP-62 = experiment: Growth inhibition of human HOP62 cells after 48 hrs by coulter counting analysis; format: functional; conditions: HOP-62, 48 h; in short: as §2
COLO 205 = experiment: Growth inhibition of human COLO205 cells after 48 hrs by coulter counting analysis; format: functional; conditions: COLO 205, 48 h; in short: as §2
HCT-116 = experiment: Growth inhibition of human HCT116 cells after 48 hrs by coulter counting analysis; format: functional; conditions: HCT-116, 48 h; in short: as §2
[7] = Growth inhibition of human HCT15 cells after 48 hrs by coulter counting analysis; format: functional; conditions: HCT-15, 48 h; in short: as §2
KM12 = experiment: Growth inhibition of human KM12 cells after 48 hrs by coulter counting analysis; format: functional; conditions: KM12, 48 h; in short: as §2
SW-620 = experiment: Growth inhibition of human SW620 cells after 48 hrs by coulter counting analysis; format: functional; conditions: SW-620, 48 h; in short: as §1
SF-268 = experiment: Growth inhibition of human SF268 cells after 48 hrs by coulter counting analysis; format: functional; conditions: SF-268, 48 h; in short: as §1
U-251 = experiment: Growth inhibition of human U251 cells after 48 hrs by coulter counting analysis; format: functional; conditions: U-251, 48 h; in short: as §3
Malme-3M = experiment: Growth inhibition of human MALME-3M cells after 48 hrs by coulter counting analysis; format: functional; in short: as §2
MDA-MB-435 = experiment: Growth inhibition of human MDA-MB-435 cells after 48 hrs by coulter counting analysis; format: functional; conditions: MDA-MB-435, 48 h; in short: as §2
SK-MEL-28 = experiment: Growth inhibition of human SK-MEL-28 cells after 48 hrs by coulter counting analysis; format: functional; conditions: SK-MEL-28, 48 h; in short: as §1
SK-MEL-5 = experiment: Growth inhibition of human SK-MEL-5 cells after 48 hrs by coulter counting analysis; format: functional; conditions: SK-MEL-5, 48 h; in short: as §1
[8] = Growth inhibition of human UACC257 cells after 48 hrs by coulter counting analysis; format: functional; conditions: UACC-257, 48 h; in short: as §3
TK-10 = experiment: Growth inhibition of human TK10 cells after 48 hrs by coulter counting analysis; format: functional; conditions: TK-10, 48 h; in short: as §3
[9] = Growth inhibition of human EKVX cells after 48 hrs by coulter counting analysis; format: functional; in short: as §2
CCRF-CEM = experiment: Growth inhibition of human CCRF-CEM cells at 10 uM after 48 hrs by sulforhodamine B assay relative to control; format: functional; conditions: read-out: GI
In short: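 NCI-60 primary screen at a single dose of 10 µM with 48 h continuous exposure. Growth or viability read by sulforhodamine B protein staining and expressed as percent growth inhibition versus untreated cells.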

NCI-H460 = experiment: Growth inhibition of human NCI-H460 cells at 10 uM after 48 hrs by sulforhodamine B assay relative to control; format: functional; conditions: NCI-H460, 48 h, read-out: GI
In short: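 NCI-60 primary screen at a single 10 µM dose. Continuous 48 h exposure, with growth or viability estimated by sulforhodamine B protein staining. Reported as percent growth inhibition of treated cells relative to untreated growth.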

SMILES | GI50 [1] | GI50 [2] | GI50 [3] | GI50 (SK-OV-3) | GI50 (786-0) | GI50 (SN12C) | GI50 [4] | GI50 (DU-145) | inhibition [5] | inhibition [6] | GI50 (A549) | GI50 (HOP-62) | GI50 (COLO 205) | GI50 (HCT-116) | GI50 [7] | GI50 (KM12) | GI50 (SW-620) | GI50 (SF-268) | GI50 (U-251) | GI50 (Malme-3M) | other results
COc1ccc(-c2cc(=O)c3c(OC)c4ccoc4c(/C=C/C=O)c3o2)cc1 | 3.8 µM | 11.7 µM | 2.83 µM | 4.73 µM | 16.8 µM | 2.32 µM | 3.17 µM | 4.53 µM | 0% | 0% | 18.5 µM | 2.98 µM | 27.6 µM | 1.06 µM | 1.73 µM | 12.3 µM | 2.3 µM | 4.38 µM | 2.53 µM | 3.79 µM | GI50 (MDA-MB-435): 2.81 µM; GI50 (SK-MEL-28): 2.52 µM; GI50 (SK-MEL-5): 1.69 µM; GI50 [8]: 3.63 µM
COc1c(C(=O)/C=C/c2ccc(Cl)cc2)c(O)c(Br)c2occc12 | 3.28 µM | 6.04 µM | 3.43 µM | 1.11 µM | 2.99 µM | 3.77 µM | 2.59 µM | 4.07 µM | 5% | 15% | 6.72 µM | 6.82 µM | 1.76 µM | 2.83 µM | 3.43 µM | 3.49 µM | 2.71 µM | 3.5 µM | 3.22 µM | 2.61 µM | GI50 (TK-10): 3.48 µM; GI50 [9]: 4.18 µM; GI50 (MDA-MB-435): 3.05 µM; GI50 (SK-MEL-28): 9.86 µM; GI50 (SK-MEL-5): 3.33 µM; GI50 [8]: 4.98 µM
COc1ccccc1/C=C/C(=O)c1c(O)cc2occc2c1OC | > 100 µM | > 100 µM | 53.8 µM | 21.3 µM | 35.3 µM | > 100 µM | > 100 µM | 23.5 µM | 6% | 0% | > 100 µM | 19.3 µM | > 100 µM | 40.4 µM | > 100 µM | > 100 µM | > 100 µM | 22.2 µM | 18.9 µM | 18.9 µM | inhibition of growth at 10 µM (CCRF-CEM): 63%; inhibition of growth at 10 µM (NCI-H460): 61%; GI50 (TK-10): 21.9 µM; GI50 [9]: 33.7 µM; GI50 (MDA-MB-435): 5.69 µM; GI50 (SK-MEL-28): > 100 µM; GI50 (SK-MEL-5): > 100 µM; GI50 [8]: > 100 µM
C=CCc1c(O)c(C(=O)/C=C/c2ccc(Cl)cc2)c(OC)c2ccoc12 | 2.77 µM | 2.8 µM | 3.04 µM | 5.96 µM | 4.83 µM | 4.96 µM | 2.88 µM | 3.85 µM | 3% | 0% | 4.7 µM | 2.31 µM | 4.44 µM | 2.74 µM | 3.4 µM | 3.72 µM | 2.56 µM | 3.25 µM | 2.3 µM | 2.74 µM | GI50 (TK-10): 3.62 µM; GI50 [9]: 7.23 µM; GI50 (MDA-MB-435): 2.06 µM; GI50 (SK-MEL-28): 2.32 µM; GI50 (SK-MEL-5): 2.07 µM; GI50 [8]: 2.39 µM

Source: ChEMBL document CHEMBL3286372, “Design, synthesis and structure-activity relationship of novel semi-synthetic flavonoids as antiproliferative agents” (2014)
